# Experimental data taken from ChEMBL document CHEMBL3860061, “A Novel Parkinson's Disease Drug Candidate with Potent Anti-neuroinflammatory Effects through the Src Signaling Pathway” (J Med Chem, 2016).
# Activity calls are given as the source filed them. No cut-off for these calls is given here.
# Key:
# [1] = target: Proto-oncogene tyrosine-protein kinase Src (Rattus norvegicus) (UniProt Q9WUD9); assay: Inhibition of Src in Sprague-Dawley rat primary mixed mesecephalic neuron/glial cells assessed as suppression of LPS-induced IL-1beta expression at 10 uM preincubated for 1 hr followed by LPS challenge measured after 5 hrs by ELISA
# Sequence of Proto-oncogene tyrosine-protein kinase Src (Rattus norvegicus) (Q9WUD9 2-536 limits assumed): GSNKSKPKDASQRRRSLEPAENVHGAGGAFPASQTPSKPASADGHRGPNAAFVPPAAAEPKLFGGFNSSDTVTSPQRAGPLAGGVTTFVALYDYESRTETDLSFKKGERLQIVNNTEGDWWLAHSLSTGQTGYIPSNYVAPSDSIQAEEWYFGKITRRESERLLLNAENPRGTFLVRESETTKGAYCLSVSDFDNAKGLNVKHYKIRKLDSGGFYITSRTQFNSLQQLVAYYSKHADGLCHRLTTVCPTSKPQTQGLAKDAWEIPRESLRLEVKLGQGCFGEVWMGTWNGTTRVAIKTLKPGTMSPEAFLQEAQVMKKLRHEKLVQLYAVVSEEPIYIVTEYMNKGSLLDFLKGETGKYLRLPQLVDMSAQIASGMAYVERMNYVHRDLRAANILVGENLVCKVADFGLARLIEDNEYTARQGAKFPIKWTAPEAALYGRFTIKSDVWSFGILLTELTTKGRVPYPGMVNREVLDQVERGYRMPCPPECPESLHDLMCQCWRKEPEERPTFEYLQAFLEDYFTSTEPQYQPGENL
# Procedure, shortened: (§1)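 Mixed mesencephalic neuron/glia cultures from E14 Sprague-Dawley rats, used at 7 days. Agent at 10 µM added 1 h before LPS 100 ng/mL; IL-1β and TNF-α in medium measured by ELISA after 5 h, n = 6.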
# [2] = target: Proto-oncogene tyrosine-protein kinase Src (Rattus norvegicus) (UniProt Q9WUD9); assay: Inhibition of Src in Sprague-Dawley rat primary mixed mesecephalic neuron/glial cells assessed as suppression of LPS-induced TNFalpha expression at 10 uM preincubated for 1 hr followed by LPS challenge measured after 5 hrs by ELISA; procedure, shortened: as §1
# [3] = target: Proto-oncogene tyrosine-protein kinase Src (Rattus norvegicus) (UniProt Q9WUD9); assay: Inhibition of SRC in Sprague-Dawley rat primary mixed mesecephalic neuron/glial cells assessed as protection against LPS-induced dopaminergic neuro-toxicity by measuring TH expression at 10 uM preincubated for 1 hr followed by LPS challenge measured after 7 days by Western blot analysis
# Procedure, shortened: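 Mixed mesencephalic neuron/glia cultures from E14 Sprague-Dawley rats, used at 7 days. Agent at 10 µM added 1 h before LPS 100 ng/mL; TH measured by Western blot after 7 days, n = 4.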
# [4] = Drug uptake in ICR mouse plasma at 50 mg/kg, ig after 5 mins by LC/MS/MS analysis; assay type: ADME, organism-based; conditions: in vivo, po
# [5] = target: Voltage-gated inwardly rectifying potassium channel KCNH2 (Homo sapiens, UniProt Q12809); assay: Inhibition of human ERG by whole cell voltage clamp assay
# Sequence of Voltage-gated inwardly rectifying potassium channel KCNH2 (Q12809 whole entry): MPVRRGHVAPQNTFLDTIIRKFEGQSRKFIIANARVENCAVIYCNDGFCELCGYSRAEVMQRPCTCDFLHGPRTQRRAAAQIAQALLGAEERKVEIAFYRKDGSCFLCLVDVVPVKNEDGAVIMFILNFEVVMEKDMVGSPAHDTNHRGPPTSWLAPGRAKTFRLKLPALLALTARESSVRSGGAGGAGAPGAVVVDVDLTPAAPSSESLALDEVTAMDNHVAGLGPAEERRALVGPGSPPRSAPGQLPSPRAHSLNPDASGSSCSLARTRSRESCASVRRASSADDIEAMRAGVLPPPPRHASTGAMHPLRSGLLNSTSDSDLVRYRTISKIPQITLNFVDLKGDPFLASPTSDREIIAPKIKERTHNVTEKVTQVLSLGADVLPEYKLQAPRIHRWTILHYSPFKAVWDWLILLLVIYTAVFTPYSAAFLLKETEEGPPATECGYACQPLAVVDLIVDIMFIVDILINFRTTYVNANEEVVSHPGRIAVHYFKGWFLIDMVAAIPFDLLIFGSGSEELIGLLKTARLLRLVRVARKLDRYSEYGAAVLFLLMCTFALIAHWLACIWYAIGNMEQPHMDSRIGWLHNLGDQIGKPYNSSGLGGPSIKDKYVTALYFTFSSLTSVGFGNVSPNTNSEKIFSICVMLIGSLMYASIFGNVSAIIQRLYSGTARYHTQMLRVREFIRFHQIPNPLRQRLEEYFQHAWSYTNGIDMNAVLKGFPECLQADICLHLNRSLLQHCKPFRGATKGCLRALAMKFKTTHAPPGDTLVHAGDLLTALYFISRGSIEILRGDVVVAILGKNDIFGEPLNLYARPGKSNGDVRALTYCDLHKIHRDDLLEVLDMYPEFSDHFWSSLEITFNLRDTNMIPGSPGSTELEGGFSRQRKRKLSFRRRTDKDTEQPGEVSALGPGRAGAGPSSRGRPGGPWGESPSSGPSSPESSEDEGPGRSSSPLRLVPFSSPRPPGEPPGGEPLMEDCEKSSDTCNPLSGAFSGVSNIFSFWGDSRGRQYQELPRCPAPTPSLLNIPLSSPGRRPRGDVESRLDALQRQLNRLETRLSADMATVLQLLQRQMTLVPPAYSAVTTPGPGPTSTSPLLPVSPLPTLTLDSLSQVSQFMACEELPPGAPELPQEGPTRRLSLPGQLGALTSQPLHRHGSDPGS
# Procedure, shortened: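 Whole-cell voltage clamp. Internal solution: KCl 130 mM, MgCl2 1 mM, EGTA 5 mM, ATP-Mg 5 mM, HEPES 10 mM, pH 7.2. Bath: NaCl 137, CaCl2 1.8, KCl 4, MgCl2 1, glucose 5, HEPES 10 mM, pH 7.4. From a holding potential of −70 mV, 2-s steps to 50 mV in 10 mV increments every 15 s; tail current recorded on a 2-s step from +50 to −40 mV.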
# Mus musculus [6] = assay: Increase in dopamine level in striatum of MPTP-induced subacute C57/BL mouse Parkinson's disease model at 10 to 20 mg/kg […] dosed 30 mins prior to each MPTP injection for 5 days and administered continously for 7 days post last MPTP dose by HPLC analysis; assay type: functional, organism-based
# Procedure, shortened: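 Sub-acute model: male C57/BL mice given MPTP·HCl 30 mg/kg i.p. for 5 days. Agent (5–20 mg/kg) or L-DOPA 20 mg/kg in 0.5% CMC-Na dosed 30 min before each injection, then for 7 more days. Striatum sonicated in 0.6 N perchloric acid, centrifuged, phosphate/citrate/EDTA solution added, recentrifuged; dopamine by HPLC, n = 8.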
# Mus musculus [7] = assay: (§2) Antineuro-inflammatrory activity in MPTP-induced subacute C57/BL mouse Parkinson's disease model assessed as decrease in IL-1beta levels in midbrain at 10 to 20 mg/kg co-administered with L-DOPA dosed 30 mins prior to each MPTP injection for 5 days and administered continuously for 7 days post last MPTP dose measured on day 12 post last dose by ELISA; assay type: functional, organism-based
# Procedure, shortened: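 Male C57/BL mice (22–25 g) received MPTP hydrochloride 30 mg/kg i.p. daily for 5 days. Test agent (5, 10, 20 mg/kg) or L-DOPA 20 mg/kg, suspended in 0.5% CMC-Na, given 30 min before each MPTP injection, then continued for 7 more days. On day 12 the midbrain was homogenised in non-denaturing lysis buffer with protease inhibitor and IL-1β or TNF-α measured by ELISA, n = 6, mean ± SD.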
# Mus musculus [8] = assay: as §2, with “TNF-alpha” for “IL-1beta”, “co-administered with L-DOPA” left out; assay type: functional, organism-based
# Mus musculus [9] = assay: In vivo inhibition of Src in MPTP/probenecid-induced chronic C57/BL mouse Parkinson's disease model assessed as effect on Akt expression level in midbrain at 5 to 20 mg/kg dosed once daily for 7 weeks post 10 doses of MPTP/probenecid for 5 weeks by iTRAQ-labelled 2D-LC/MS/MS analysis; assay type: functional, organism-based
# Mus musculus [10] = assay: In vivo inhibition of Src in MPTP/probenecid-induced chronic C57/BL mouse Parkinson's disease model assessed as effect on NOS1 expression level in midbrain at 5 to 20 mg/kg dosed once daily for 7 weeks post 10 doses of MPTP/probenecid for 5 weeks by iTRAQ-labelled 2D-LC/MS/MS analysis; assay type: functional, organism-based
# Mus musculus [11] = assay: Effect on GSK3beta protein expression level in midbrain of MPTP/probenecid-induced chronic C57/BL mouse Parkinson's disease model at 5 to 20 mg/kg dosed once daily for 7 weeks post 10 doses of MPTP/probenecid for 5 weeks by iTRAQ-labelled 2D-LC/MS/MS analysis; assay type: functional, organism-based
# [12] = target: Proto-oncogene tyrosine-protein kinase Src (Rattus norvegicus) (UniProt Q9WUD9); assay: Inhibition of Src in Sprague-Dawley rat primary microglia cells assessed as suppression of LPS-stimulated Akt phosphorylation at Ser-473 residue at 10 uM preincubated for 1 hr followed by LPS challenge measured after 3 hrs by Western blot analysis
# Procedure, shortened: (§3)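 Primary microglia from 1-day-old Sprague-Dawley rat brains, grown to confluence 12–14 days, shaken off astroglia (>98% pure). Agent at 10 µM added 1 h before LPS 100 ng/mL. Phosphorylated Src, Akt and PTEN measured 3 h later by Western blot, n = 4.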
# [13] = target: Proto-oncogene tyrosine-protein kinase Src (Rattus norvegicus) (UniProt Q9WUD9); assay: Inhibition of LPS-induced Src phosphorylation at Tyr-416 residue in Sprague-Dawley rat primary microglia cells at 10 uM preincubated for 1 hr followed by LPS stimulation measured after 3 hrs by Western blot analysis; procedure, shortened: as §3
# Mus musculus [14] = assay: Hepatotoxicity in ICR mouse at 250 to 1000 mg/kg administered through oral gavage for 14 consecutive days; assay type: toxicity, organism-based; conditions: in vivo
# Procedure, shortened: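 Mice dosed by oral gavage at 250, 500 and 1000 mg/kg for 14 consecutive days. General condition monitored throughout; liver and kidney clinical chemistry assessed.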
# Mus musculus [15] = assay: In vivo inhibition of Src in MPTP/probenecid-induced chronic C57/BL mouse Parkinson's disease model assessed as effect on Akt expression level in midbrain at 5 to 20 mg/kg […] once in a day for 7 weeks post 10 doses of MPTP for 5 weeks by Western blot analysis; assay type: functional, organism-based
# Mus musculus [16] = assay: In vivo inhibition of Src in MPTP/probenecid-induced chronic C57/BL mouse Parkinson's disease model assessed as effect on NOS1 expression level in midbrain at 5 to 20 mg/kg co-administered with L-DOPA once in a day for 7 weeks post 10 doses of MPTP for 5 weeks by Western blot analysis; assay type: functional, organism-based
# Mus musculus [17] = assay: Effect on ROCK1 protein expression level in midbrain of MPTP/probenecid-induced chronic C57/BL mouse Parkinson's disease model at 5 to 20 mg/kg dosed once daily for 7 weeks post 10 doses of MPTP/probenecid for 5 weeks by Western blot analysis; assay type: functional, organism-based
# [18] = target: Proto-oncogene tyrosine-protein kinase Src (Rattus norvegicus) (UniProt Q9WUD9); assay: Inhibition of Src in Sprague-Dawley rat primary mixed mesecephalic neuron/glial cells assessed as suppression of LPS-induced microglia activation by measuring Iba-1 expression at 10 uM preincubated for 1 hr followed by LPS challenge measured after 24 hrs
compound,measurement,setting,value
COc1cc(OC)c(CN[C@@H](CO)C(=O)O)c(OC)c1,inhibition,[1],Active
same,inhibition,[2],Active
same,inhibition,[3],Active
same,Drug uptake,[4],Active
same,inhibition (INH),[5],Active
same,Activity,Mus musculus [6],Active
same,Activity,Mus musculus [7],Active
same,Activity,Mus musculus [8],Active
same,inhibition,Mus musculus [9],Active
same,inhibition,Mus musculus [10],Active
same,Activity,Mus musculus [11],Active
same,inhibition,[12],Active
same,inhibition,[13],Active
same,Activity,Mus musculus [14],Non-Toxic
same,inhibition,Mus musculus [15],Active
same,inhibition,Mus musculus [16],Active
same,Activity,Mus musculus [17],Active
same,inhibition,[18],Active
